How the values were obtained:
Assay type in all cases: functional
[1] = In vitro ability to protect human LDL against Cu2+-induced peroxidation. (concentration inhibiting 50% of the Cu2+ induced lipid peroxidation)
Outline: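 Human LDL (120 µg/mL) oxidized with 10 µM CuSO4 as initiator for 4 h in the presence of compound. Lipid peroxidation read out as TBARS. IC50 is the concentration inhibiting TBARS formation by 50%.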

[2] = species on record: Homo sapiens; experiment: Antioxidant effect on the Cu2+-mediated oxidation andapoB-100 fragmentation in LDL after incubation with 5 uM of compound
Outline: (§1)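 LDL (240 µg/mL in PBS) incubated 12 h at 37 °C with 5 µM CuSO4, with or without compound. About 2.0 µg LDL protein run on 4% SDS-PAGE and stained with Coomassie Brilliant Blue R250. ApoB-100 band quantified by densitometry as peak area (absorbance units per mm). Also reported as percent remaining apoB-100 relative to intact apoB-100 of native LDL incubated without CuSO4.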

[3] = species on record: Homo sapiens; experiment: Antioxidant effect on the Cu2+-mediated oxidation andapoB-100 fragmentation in LDL after incubation with 10 uM of compound; outline: as §1
[4] = species on record: Homo sapiens; experiment: Antioxidant effect on the Cu2+-mediated oxidation andapoB-100 fragmentation in LDL after incubation with 20 uM of compound; outline: as §1
[5] = species on record: Homo sapiens; experiment: Antioxidant effect on the Cu2+-mediated oxidation and apoB-100 fragmentation in LDL after incubation with 10 uM of compound; outline: as §1
[6] = species on record: Homo sapiens; experiment: Antioxidant effect on the Cu2+-mediated oxidation and apoB-100 fragmentation in LDL after incubation with 20 uM of compound; outline: as §1
[7] = species on record: Homo sapiens; experiment: Antioxidant effect on the Cu2+-mediated oxidation and apoB-100 fragmentation in LDL after incubation with 5 uM of compound; outline: as §1

IC50 [1] [nM] | SMILES | other results
200 | Cc1cc(C2CC(c3cc(C(C)(C)C)c(O)c(C(C)(C)C)c3)=NN2)cc(C)c1O (stereo not drawn) | –
200 | COc1cc(C2CC(c3cc(C(C)(C)C)c(O)c(C(C)(C)C)c3)=NN2)ccc1O (stereo not drawn) | –
600 | Cc1cc(C2CC(c3cc(C(C)(C)C)c(O)c(C(C)(C)C)c3)=NN2)c(C)c(C)c1O (stereo not drawn) | –
700 | CC(C)c1cc(C2CC(c3cc(C(C)(C)C)c(O)c(C(C)(C)C)c3)=NN2)cc(C(C)C)c1O (stereo not drawn) | –
100 | CC(C)(C)c1cc(C2=NNC(c3cc(C(C)(C)C)c(O)c(C(C)(C)C)c3)C2)cc(C(C)(C)C)c1O (stereo not drawn) | Area [2]: 5.63 AU mm-1; Area [3]: 9.26 AU mm-1; Area [4]: 9.97 AU mm-1
300 | CC(C)(C)c1cc(C2=NNC(c3ccc(O)c(O)c3)C2)cc(C(C)(C)C)c1O (stereo not drawn) | –
200 | CC(C)(C)c1cc(C2=NNC(c3cc(F)c(O)c(F)c3)C2)cc(C(C)(C)C)c1O (stereo not drawn) | –
200 | CC(C)(C)c1cc(C2=NNC(c3ccc(O)cc3)C2)cc(C(C)(C)C)c1O (stereo not drawn) | –
700 | CC(C)(C)c1cc(-c2cc(-c3cc(C(C)(C)C)c(O)c(C(C)(C)C)c3)[nH]n2)cc(C(C)(C)C)c1O | –
300 | CC(C)(C)c1cc(C2=NNC(c3ccc(O)c([N+](=O)[O-])c3)C2)cc(C(C)(C)C)c1O (stereo not drawn) | –
600 | CC(C)(Sc1cc(C(C)(C)C)c(O)c(C(C)(C)C)c1)Sc1cc(C(C)(C)C)c(O)c(C(C)(C)C)c1 [PROBUCOL] | Area [5]: 4.73 AU mm-1; Area [6]: 9.22 AU mm-1; Area [7]: 0 AU mm-1
600 | CC(C)(C)c1cc(C2=NNC(c3cc(-c4ccccc4)c(O)c(-c4ccccc4)c3)C2)cc(C(C)(C)C)c1O (stereo not drawn) | –

From ChEMBL document CHEMBL1148421, “Novel 3,5-diaryl pyrazolines and pyrazole as low-density lipoprotein (LDL) oxidation inhibitor” (Bioorg Med Chem Lett, 2004)
